# Experimental data taken from ChEMBL document CHEMBL3227926, “2-Mercaptoacetamidines as gastric antisecretory agents” (J Med Chem, 1979).
# Key:
# Canis familiaris [1] = experiment: Inhibition of gastrin tetrapeptide-induced gastric secretion in beagle dog at 8 mg/kg administered directly into stomach via gastric cannula measured after 2 hrs of stimulation; format: functional; settings: Canis lupus familiaris
# Method in brief: (§1)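 Conscious female beagles (5-9 kg) with chronic gastric fistula. Dose in 50 mL 1% methylcellulose was put into the stomach via the cannula 1 h before gastrin tetrapeptide 64 µg/kg sc (from 640 µg/mL in 30% Me2SO); controls got vehicle. Juice was collected for 2 h. Volume was measured, titratable acid obtained by titration to pH 7 with 0.01 N NaOH, and total acid taken as volume × concentration.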
# Canis familiaris [2] = experiment: Inhibition of gastrin tetrapeptide-induced gastric secretion in beagle dog at 16 mg/kg administered directly into stomach via gastric cannula measured after 2 hrs of stimulation; format: functional; settings: Canis lupus familiaris; method in brief: as §1
# Canis familiaris [3] = experiment: Toxicity in beagle dog assessed as emesis administered directly into stomach via gastric cannula; format: organism-based, Canis lupus familiaris; settings: in vivo, other
# Canis familiaris [4] = experiment: Toxicity in beagle dog assessed as tachycardia administered directly into stomach via gastric cannula; format: organism-based, Canis lupus familiaris; settings: in vivo, other
# Canis familiaris [5] = experiment: Toxicity in beagle dog assessed as gastric bleeding administered directly into stomach via gastric cannula; format: organism-based, Canis lupus familiaris; settings: in vivo, other
# Canis familiaris [6] = experiment: Inhibition of gastrin tetrapeptide-induced gastric secretion in beagle dog at 4 mg/kg administered directly into stomach via gastric cannula measured after 2 hrs of stimulation; format: functional; settings: Canis lupus familiaris; method in brief: as §1
SMILES,inhibition in vivo at 8 mg/kg (Canis familiaris [1]) [%],inhibition in vivo at 16 mg/kg (Canis familiaris [2]) [%],Activity (Canis familiaris [3]),Activity (Canis familiaris [4]),Activity (Canis familiaris [5]),inhibition in vivo at 4 mg/kg (Canis familiaris [6]) [%]
Cl.N=C(CSSCC(=N)NCC12CC3CC(CC(C3)C1)C2)NCC12CC3CC(CC(C3)C1)C2,62,80,Toxic,Toxic,Toxic,
Cl.N=C(CS)N1CCOCC1,2,23,Toxic,Toxic,Toxic,
Cl.N=C(CS)NC12CC3CC(CC(C3)C1)C2,61,86,Toxic,Toxic,Toxic,
Cl.N=C(CS)NC1C2CC3CC(C2)CC1C3 (configuration not stated),,85,Toxic,Toxic,Toxic,
Cl.N=C(CS)NCC1C2CC3CC(C2)CC1C3 (configuration not stated),67,,Toxic,Toxic,Toxic,
Cl.N=C(CS)NCCC12CC3CC(CC(C3)C1)C2,61,100,Toxic,Toxic,Toxic,0
Cl.N=C(CS)NCCCC12CC3CC(CC(C3)C1)C2,81,,Toxic,Toxic,Toxic,36
Cl.N=C(CS)NCCCCC12CC3CC(CC(C3)C1)C2,67,,Toxic,Toxic,Toxic,0
Cl.N=C(CS)NCCCCCC12CC3CC(CC(C3)C1)C2,9,,Toxic,Toxic,Toxic,
Cl.N=C(N)CS,89,,Toxic,Toxic,Toxic,
CC(C)NC(=N)CS.Cl,58,,Toxic,Toxic,Toxic,
CC(C)(C)CNC(=N)CS.Cl,95,,Toxic,Toxic,Toxic,25
Cl.N=C(CS)NCC1CCCCC1,86,,Toxic,Toxic,Toxic,
Cl.N=C(CS)NCC12CCC(CC1)C2,91,,Toxic,Toxic,Toxic,0
Cl.N=C(CS)NCC12CCC(CC1)CC2,87,,Toxic,Toxic,Toxic,48
Cl.N=C(CS)NCC12CCCC(CC1)C2 (configuration not stated),95,,Toxic,Toxic,Toxic,0
Cl.N=C(CS)NCC12CCCC(CCC1)C2,67,23,Toxic,Toxic,Toxic,
Cl.N=C(CS)NCC1CC2C3CCC(C3)C2C1 (configuration not stated),70,,Toxic,Toxic,Toxic,
Cl.N=C(CS)NCC12CCC(C(=O)O)(CC1)CC2,0,,Toxic,Toxic,Toxic,
Cl.N=C(CS)NCc1ccccc1,83,,Toxic,Toxic,Toxic,29
Cl.N=C(CS)NCc1ccncc1,85,,Toxic,Toxic,Toxic,
Cl.N=C(CS)NCc1ccccn1,82,,Toxic,Toxic,Toxic,
Cl.N=C(CS)NC/C=C/c1ccccc1,53,,Toxic,Toxic,Toxic,
Cl.N=C(CS)NCC(c1ccccc1)c1ccccc1,0,60,Toxic,Toxic,Toxic,
Cl.N=C(CS)NC(c1ccccc1)c1ccccc1,,82,Toxic,Toxic,Toxic,
Cl.N=C(CS)NC(c1ccccc1)c1ccc(Cl)cc1 (configuration not stated),,87,Toxic,Toxic,Toxic,
Cl.N=C(CS)NC(Cc1ccccc1)c1ccccc1 (configuration not stated),,84,Toxic,Toxic,Toxic,

SMILES,inhibition in vivo at 8 mg/kg (Canis familiaris [1]) [%],inhibition in vivo at 16 mg/kg (Canis familiaris [2]) [%],Activity (Canis familiaris [3]),Activity (Canis familiaris [4]),Activity (Canis familiaris [5]),inhibition in vivo at 4 mg/kg (Canis familiaris [6]) [%]
Cl.N=C(CS)NC1CCCC1,100,,Toxic,Toxic,Toxic,63
Cl.N=C(CS)NC1CCCCC1,79,,Toxic,Toxic,Toxic,37
Cl.N=C(CS)NC1Cc2ccccc2C1,,100,Toxic,Toxic,Toxic,
Cl.N=C(CS)NC1CCc2ccccc21 (configuration not stated),20,85,Toxic,Toxic,Toxic,
Cl.N=C(CS)NC1c2ccccc2-c2ccccc21,,0,Toxic,Toxic,Toxic,
Cl.N=C(CS)Nc1ccccc1,,0,Toxic,Toxic,Toxic,
Cl.N=C(CS)Nc1cccc2ccccc12,,64,Toxic,Toxic,Toxic,
Cl.N=C(CS)Nc1cccc2c1CCCC2,,14,Toxic,Toxic,Toxic,
CN(C)C(=N)CS.Cl,62,,Toxic,Toxic,Toxic,0
CN(Cc1ccccc1)C(=N)CS.Cl,,0,Toxic,Toxic,Toxic,
Cl.N=C(CS)N1CC2CCC(CC2)C1,,92,Toxic,Toxic,Toxic,
O=C(CS)NCc1ccccc1,0,,Toxic,Toxic,Toxic,
O=C(CS)NC1CCCCC1,0,,Toxic,Toxic,Toxic,
O=C(CS)NC12CC3CC(CC(C3)C1)C2,,58,Toxic,Toxic,Toxic,
CC(S)C(=N)NCC(C)(C)C.Cl (configuration not stated),0,28,Toxic,Toxic,Toxic,
CC(C)(C)CNC(=N)CCCS.Cl,11,,Toxic,Toxic,Toxic,
Cl.N=C(CSSCC(=N)NCc1ccccc1)NCc1ccccc1,,,Toxic,Toxic,Toxic,84
CC(C)(C)CNC(=N)CCSSCCC(=N)NCC(C)(C)C.Cl,21,75,Toxic,Toxic,Toxic,
Cl.N=C(CCSSCCC(=N)NCc1ccccc1)NCc1ccccc1,,42,Toxic,Toxic,Toxic,
CC(C)(C)CNC(=N)CO.Cl,22,61,Toxic,Toxic,Toxic,
Cl.N=C(CO)NCc1ccccc1,,0,Toxic,Toxic,Toxic,
CC(=N)NCc1ccccc1.Cl,,19,Toxic,Toxic,Toxic,
CC(=N)NC1CCCCC1,,0,Toxic,Toxic,Toxic,
Cl.N=C(CS)N[C@@H]1C[C@H]2CC[C@H]1C2 (relative stereo),94,,Toxic,Toxic,Toxic,
CSCC(=N)NC[C@@H]1C[C@H]2CC[C@H]1C2 (relative stereo),35,,Toxic,Toxic,Toxic,
Cl.N=C(CS)NC[C@@H]1C[C@H]2CC[C@H]1C2 (relative stereo; 15),,,Toxic,Toxic,Toxic,
